According to ChEMBL document CHEMBL1136924 (J Med Chem, 2009):
The source made the active and inactive calls.

Experiments:
[1] = target: T1, 5-hydroxytryptamine receptor 3A (Rattus norvegicus, UniProt P35563); experiment: Displacement of [3H]LY278584 from 5HT3 receptor in rat cortical homogenate
T1 sequence (P35563 whole entry): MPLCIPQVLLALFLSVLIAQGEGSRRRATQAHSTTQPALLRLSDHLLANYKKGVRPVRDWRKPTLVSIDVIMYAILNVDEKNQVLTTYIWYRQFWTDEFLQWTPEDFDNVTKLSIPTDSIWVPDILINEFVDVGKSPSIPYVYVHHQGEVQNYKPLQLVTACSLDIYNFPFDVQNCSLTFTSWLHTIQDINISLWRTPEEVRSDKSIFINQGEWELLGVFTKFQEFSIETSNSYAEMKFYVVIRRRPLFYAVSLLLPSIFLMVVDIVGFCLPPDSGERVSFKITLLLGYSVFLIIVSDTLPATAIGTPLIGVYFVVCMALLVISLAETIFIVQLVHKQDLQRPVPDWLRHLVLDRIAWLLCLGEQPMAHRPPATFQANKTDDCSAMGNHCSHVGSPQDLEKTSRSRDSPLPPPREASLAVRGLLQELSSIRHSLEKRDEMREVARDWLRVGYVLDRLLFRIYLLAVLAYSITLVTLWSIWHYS

[2] = target: T2, 5-hydroxytryptamine receptor 1A (Rattus norvegicus, UniProt P19327); experiment: Displacement of [3H]8-OHDPAT from 5HT1A receptor in rat hippocampus; assay type: tissue-based
T2 sequence (P19327 whole entry): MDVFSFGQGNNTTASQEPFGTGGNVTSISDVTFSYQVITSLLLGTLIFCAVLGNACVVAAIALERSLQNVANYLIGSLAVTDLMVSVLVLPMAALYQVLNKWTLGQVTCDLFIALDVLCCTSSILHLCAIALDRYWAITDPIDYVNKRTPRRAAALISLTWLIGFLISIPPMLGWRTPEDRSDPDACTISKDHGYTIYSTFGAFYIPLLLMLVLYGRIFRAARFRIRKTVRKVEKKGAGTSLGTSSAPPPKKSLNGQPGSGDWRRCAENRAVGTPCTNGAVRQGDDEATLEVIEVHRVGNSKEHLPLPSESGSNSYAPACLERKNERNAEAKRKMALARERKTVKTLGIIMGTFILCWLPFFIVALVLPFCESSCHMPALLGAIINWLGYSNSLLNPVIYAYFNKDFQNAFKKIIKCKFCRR

[3] = target: 5-hydroxytryptamine receptor 2A (Rattus norvegicus, UniProt P14842); experiment: Displacement of [3H]ketanserin from 5HT2A receptor in rat cortex
Sequence of 5-hydroxytryptamine receptor 2A (P14842 whole entry): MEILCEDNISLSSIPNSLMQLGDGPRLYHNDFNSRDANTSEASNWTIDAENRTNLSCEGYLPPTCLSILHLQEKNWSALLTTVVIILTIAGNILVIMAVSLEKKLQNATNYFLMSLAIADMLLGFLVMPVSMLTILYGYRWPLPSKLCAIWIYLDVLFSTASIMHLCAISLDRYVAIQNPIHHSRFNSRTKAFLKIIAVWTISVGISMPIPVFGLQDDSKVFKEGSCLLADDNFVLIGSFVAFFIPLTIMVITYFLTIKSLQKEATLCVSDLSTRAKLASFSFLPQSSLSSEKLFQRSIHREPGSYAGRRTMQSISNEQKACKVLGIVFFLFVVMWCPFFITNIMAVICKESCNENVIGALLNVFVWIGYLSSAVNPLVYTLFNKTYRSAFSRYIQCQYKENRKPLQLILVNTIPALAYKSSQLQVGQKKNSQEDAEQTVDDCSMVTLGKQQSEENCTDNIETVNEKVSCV

[4] = target: 5-hydroxytryptamine receptor 4 (Cavia porcellus, UniProt O70528); experiment: Displacement of [3H]GR-113808 from 5HT4 receptor in guinea pig striatum
Sequence of 5-hydroxytryptamine receptor 4 (O70528 whole entry): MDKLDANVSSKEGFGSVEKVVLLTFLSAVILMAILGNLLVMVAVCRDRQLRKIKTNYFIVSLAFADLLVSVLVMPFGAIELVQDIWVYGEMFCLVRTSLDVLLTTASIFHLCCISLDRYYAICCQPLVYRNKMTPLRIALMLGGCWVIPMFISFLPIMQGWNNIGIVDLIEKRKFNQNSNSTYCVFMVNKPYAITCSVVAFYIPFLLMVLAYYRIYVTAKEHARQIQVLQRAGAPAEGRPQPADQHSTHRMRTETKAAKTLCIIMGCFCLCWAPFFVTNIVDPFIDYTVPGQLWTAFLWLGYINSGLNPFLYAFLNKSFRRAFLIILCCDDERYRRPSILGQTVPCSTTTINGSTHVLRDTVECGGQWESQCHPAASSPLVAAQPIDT

[5] = target: T3, Adrenergic receptor alpha-1 (Rattus norvegicus, UniProt P15823+P23944+P43140); experiment: Displacement of [3H]prazosin from adrenergic alpha1 receptor in rat cortex
T3 sequence (P15823 whole entry): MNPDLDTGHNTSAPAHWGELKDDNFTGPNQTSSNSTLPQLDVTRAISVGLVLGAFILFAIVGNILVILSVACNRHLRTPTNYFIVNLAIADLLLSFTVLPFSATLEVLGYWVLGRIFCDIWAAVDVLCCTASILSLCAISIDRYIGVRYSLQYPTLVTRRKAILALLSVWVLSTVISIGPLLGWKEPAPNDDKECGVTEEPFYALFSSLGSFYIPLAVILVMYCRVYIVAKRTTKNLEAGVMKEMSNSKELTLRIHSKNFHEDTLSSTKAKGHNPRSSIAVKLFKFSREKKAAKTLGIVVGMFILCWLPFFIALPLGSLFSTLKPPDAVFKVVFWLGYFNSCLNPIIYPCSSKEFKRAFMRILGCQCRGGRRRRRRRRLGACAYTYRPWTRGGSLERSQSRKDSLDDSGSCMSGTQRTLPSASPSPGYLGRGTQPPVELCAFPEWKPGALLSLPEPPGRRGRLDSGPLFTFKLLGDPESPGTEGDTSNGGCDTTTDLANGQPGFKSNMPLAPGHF
T3 sequence (P23944 whole entry): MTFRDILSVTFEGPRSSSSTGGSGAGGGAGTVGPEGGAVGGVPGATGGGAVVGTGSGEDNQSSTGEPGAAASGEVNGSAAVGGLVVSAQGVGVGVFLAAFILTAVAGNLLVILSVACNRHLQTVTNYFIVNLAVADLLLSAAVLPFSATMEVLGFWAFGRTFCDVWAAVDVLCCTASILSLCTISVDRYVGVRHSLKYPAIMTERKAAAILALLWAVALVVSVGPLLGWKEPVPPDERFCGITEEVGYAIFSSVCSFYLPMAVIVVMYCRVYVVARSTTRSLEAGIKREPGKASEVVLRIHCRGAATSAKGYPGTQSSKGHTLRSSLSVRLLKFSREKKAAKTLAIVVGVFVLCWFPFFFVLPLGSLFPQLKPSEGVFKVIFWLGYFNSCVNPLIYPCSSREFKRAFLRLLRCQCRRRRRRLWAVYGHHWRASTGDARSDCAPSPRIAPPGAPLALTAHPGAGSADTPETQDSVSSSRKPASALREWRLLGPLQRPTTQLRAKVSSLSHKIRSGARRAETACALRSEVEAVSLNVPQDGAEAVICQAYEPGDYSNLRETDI
T3 sequence (P43140 whole entry): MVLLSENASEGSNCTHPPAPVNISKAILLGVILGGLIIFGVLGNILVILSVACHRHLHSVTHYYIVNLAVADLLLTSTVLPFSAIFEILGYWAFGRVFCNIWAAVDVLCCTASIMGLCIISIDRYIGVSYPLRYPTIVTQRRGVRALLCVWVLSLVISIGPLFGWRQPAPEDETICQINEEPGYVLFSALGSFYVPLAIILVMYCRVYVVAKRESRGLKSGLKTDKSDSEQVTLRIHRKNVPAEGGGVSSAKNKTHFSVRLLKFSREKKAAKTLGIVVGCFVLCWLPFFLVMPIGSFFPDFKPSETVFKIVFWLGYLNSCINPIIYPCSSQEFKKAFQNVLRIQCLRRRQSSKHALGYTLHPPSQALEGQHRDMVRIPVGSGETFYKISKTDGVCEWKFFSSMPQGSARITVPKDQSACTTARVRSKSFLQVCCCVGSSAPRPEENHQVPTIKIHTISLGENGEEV

[6] = target: T4, Alpha-2A adrenergic receptor (Rattus norvegicus, UniProt P22909); experiment: Displacement of [3H]RX821002 from adrenergic alpha2 receptor in rat cortex
T4 sequence (P22909 whole entry): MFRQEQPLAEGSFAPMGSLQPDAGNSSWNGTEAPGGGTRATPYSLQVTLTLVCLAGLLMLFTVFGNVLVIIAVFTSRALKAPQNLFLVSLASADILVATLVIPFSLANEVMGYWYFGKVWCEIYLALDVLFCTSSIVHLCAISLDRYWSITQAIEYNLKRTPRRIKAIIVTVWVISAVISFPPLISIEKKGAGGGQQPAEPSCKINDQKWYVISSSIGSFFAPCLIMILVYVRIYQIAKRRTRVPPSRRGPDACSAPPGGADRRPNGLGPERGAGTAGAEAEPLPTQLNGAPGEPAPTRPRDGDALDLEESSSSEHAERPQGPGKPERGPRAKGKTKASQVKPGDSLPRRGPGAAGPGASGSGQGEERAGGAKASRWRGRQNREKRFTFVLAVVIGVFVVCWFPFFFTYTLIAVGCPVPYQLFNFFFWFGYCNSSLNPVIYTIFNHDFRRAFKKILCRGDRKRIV

[7] = target: D(1A) dopamine receptor (Rattus norvegicus, UniProt P18901); experiment: Displacement of [3H]SCH-23390 from dopamine D1 receptor in rat striatum
Sequence of D(1A) dopamine receptor (P18901 whole entry): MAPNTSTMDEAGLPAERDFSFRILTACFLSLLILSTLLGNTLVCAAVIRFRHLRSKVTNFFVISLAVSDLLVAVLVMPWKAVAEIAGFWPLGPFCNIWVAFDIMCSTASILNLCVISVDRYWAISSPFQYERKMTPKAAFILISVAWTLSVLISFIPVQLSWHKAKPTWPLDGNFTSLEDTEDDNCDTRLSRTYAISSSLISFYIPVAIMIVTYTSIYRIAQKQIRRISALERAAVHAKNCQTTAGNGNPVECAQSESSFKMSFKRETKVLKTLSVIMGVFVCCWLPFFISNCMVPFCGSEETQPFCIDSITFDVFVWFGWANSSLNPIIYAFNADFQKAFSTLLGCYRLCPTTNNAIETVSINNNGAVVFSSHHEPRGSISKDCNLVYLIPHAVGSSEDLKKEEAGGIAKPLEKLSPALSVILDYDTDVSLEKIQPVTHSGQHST

[8] = target: D(2) dopamine receptor (Rattus norvegicus, UniProt P61169); experiment: Displacement of [3H]spiperone from dopamine D2 receptor in rat striatum
Sequence of D(2) dopamine receptor (P61169 whole entry): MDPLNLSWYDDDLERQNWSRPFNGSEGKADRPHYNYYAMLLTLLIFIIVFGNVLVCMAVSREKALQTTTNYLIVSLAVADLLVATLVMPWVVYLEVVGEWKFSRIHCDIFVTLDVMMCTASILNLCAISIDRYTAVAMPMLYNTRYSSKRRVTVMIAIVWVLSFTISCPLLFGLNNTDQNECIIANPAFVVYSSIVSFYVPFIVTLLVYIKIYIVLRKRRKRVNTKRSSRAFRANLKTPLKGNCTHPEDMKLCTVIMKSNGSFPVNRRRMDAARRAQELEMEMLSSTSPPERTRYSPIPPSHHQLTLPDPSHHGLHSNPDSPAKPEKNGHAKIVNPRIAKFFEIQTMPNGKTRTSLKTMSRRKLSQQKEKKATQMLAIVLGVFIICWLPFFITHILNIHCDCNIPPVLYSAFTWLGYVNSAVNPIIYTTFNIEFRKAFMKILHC

[9] = target: Muscarinic acetylcholine receptor; experiment: Displacement of [3H]QNB from muscarinic receptor in rat cortex
[10] = tested on: Rattus norvegicus; experiment: Antagonist activity at 5HT3 receptor in urethane-anesthetized Sprague-Dawley rat assessed as attenuation of 1-phenylbiguanide-induced bradycardia at 50 ug/kg, iv administered 5 mins before 1-phenylbiguanide challenge measured after 30 mins post-treatment by von Bezold-Jarisch reflex test; assay type: functional; parameters: scale not given: the % may be the effect or the level left
[11] = target: T5, 5-hydroxytryptamine receptor 3A (Cavia porcellus) (UniProt O70212); experiment: Agonist activity at 5HT3 receptor in voltage-stimulated guinea pig left atrium assessed as positive inotropic potency at 100 uM; assay type: functional, tissue-based; conditions: Cardiac atrium
T5 sequence (whole entry): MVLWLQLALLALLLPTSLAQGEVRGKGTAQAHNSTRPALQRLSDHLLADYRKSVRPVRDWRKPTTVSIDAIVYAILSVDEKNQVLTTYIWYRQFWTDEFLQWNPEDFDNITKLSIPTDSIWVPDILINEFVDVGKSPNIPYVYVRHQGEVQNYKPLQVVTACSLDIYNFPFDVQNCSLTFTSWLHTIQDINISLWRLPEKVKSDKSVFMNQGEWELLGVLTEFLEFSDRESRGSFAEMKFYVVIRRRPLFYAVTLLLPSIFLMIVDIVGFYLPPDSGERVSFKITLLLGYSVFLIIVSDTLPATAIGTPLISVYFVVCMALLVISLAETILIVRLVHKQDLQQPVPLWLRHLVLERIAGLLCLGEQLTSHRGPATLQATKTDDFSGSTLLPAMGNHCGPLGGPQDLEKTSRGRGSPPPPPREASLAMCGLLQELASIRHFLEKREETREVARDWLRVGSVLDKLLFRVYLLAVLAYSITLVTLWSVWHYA
Method in brief: (§1)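 Guinea pig left and right atria were hung in a 15 mL bath of PSS (pH 7.4, 95% O2-5% CO2, 35 °C) with ketanserin 1 µM. The right atrium beat spontaneously; the left was paced at 1 Hz. Cumulative doses (0.1-100 µM; DMSO ≤0.3%) were added after 45-60 min stabilization. Rate or isometric force was recorded. EC50 came from Probit analysis, n≥4. Intrinsic activity was taken relative to 5-HT.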

[12] = target: T5, 5-hydroxytryptamine receptor 3A (Cavia porcellus); experiment: Agonist activity at 5HT3 receptor in spontaneously beating guinea pig right atrium assessed as positive chronotropic potency at 100 uM; assay type: functional, tissue-based; conditions: Cardiac atrium; method in brief: as §1
[13] = target: T5, 5-hydroxytryptamine receptor 3A (Cavia porcellus); experiment: Agonist activity at 5HT3 receptor in guinea pig thoracic aorta assessed as positive contractility potency at 100 uM; assay type: functional, tissue-based
Method in brief: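 Guinea pig aortic helicoidal strips in PSS at 35 °C, aerated, under 1 g resting force, washed every 20 min for 1 h. Compounds added cumulatively 0.1-100 µM (DMSO vehicle); isometric contraction recorded.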

[14] = target: T6, 5-hydroxytryptamine receptor 3A (Cavia porcellus, UniProt O70212); experiment: Antagonist activity at 5HT3 receptor in spontaneously beating guinea pig right atrium assessed as inhibition of serotonin-induced maximum response by noncompetitive binding assay; assay type: tissue-based, Cardiac atrium
T6 sequence (O70212 whole entry): T5 sequence (whole entry)
Method in brief: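 Spontaneously beating guinea pig right atrium; 5-HT concentration-response curves (0.001-1.0 µM) before and after 30 min antagonist exposure at three concentrations. IC50 is inhibition of 50% of maximal 5-HT response, Probit analysis, n = 4-6.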

[15] = tested on: Rattus norvegicus; experiment: Antagonist activity at 5HT3 receptor in iv dosed urethane-anesthetized Sprague-Dawley rat assessed as inhibition of 1-phenylbiguanide-induced bradycardia administered 5 mins before 1-phenylbiguanide challenge measured after 5 to 30 mins post-treatment by von Bezold-Jarisch reflex test; assay type: functional
[16] = target: T5, 5-hydroxytryptamine receptor 3A (Cavia porcellus); experiment: Agonist activity at 5HT3 receptor in voltage-stimulated guinea pig left atrium assessed as positive inotropic potency; assay type: functional, tissue-based; conditions: Cardiac atrium
Method in brief: (§2)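 Isolated guinea pig atria in PSS (Tyrode) with ketanserin 1 µM, 95% O2-5% CO2, pH 7.4, 35 °C. Right atrium beating spontaneously (rate); left atrium paced 1 Hz, 0.6-0.8 ms pulses near 50% threshold (force). Isometric recording after 45-60 min stabilization.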

[17] = target: T5, 5-hydroxytryptamine receptor 3A (Cavia porcellus); experiment: Intrinsic activity at 5HT3 receptor in voltage-stimulated guinea pig left atrium assessed as positive inotropic potency relative to serotonin; assay type: tissue-based; conditions: Cardiac atrium
Method in brief: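 Electrically paced guinea pig left atrium (1 Hz) in PSS containing ketanserin 1 µM, pH 7.4, 35 °C. Contractile force recorded isometrically while cumulative concentrations of 0.1-100 µM were added (DMSO ≤0.3%). Intrinsic activity is expressed as the maximal response relative to that of 5-HT.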

[18] = tested on: Rattus norvegicus; experiment: Agonist activity at 5HT3 receptor in urethane-anesthetized Sprague-Dawley rat assessed as decrease in heart rate at 40 ug/kg, iv up to 30 seconds post-treatment by von Bezold-Jarisch reflex test; assay type: functional; parameters: scale not given: the % may be the effect or the level left
[19] = target: T5, 5-hydroxytryptamine receptor 3A (Cavia porcellus); experiment: Agonist activity at 5HT3 receptor in spontaneously beating guinea pig right atrium assessed as positive chronotropic potency; assay type: functional, tissue-based; conditions: Cardiac atrium; method in brief: as §2
[20] = target: T5, 5-hydroxytryptamine receptor 3A (Cavia porcellus); experiment: Intrinsic activity at 5HT3 receptor in spontaneously beating guinea pig right atrium assessed as positive chronotropic potency relative to serotonin; conditions: Cardiac atrium; method in brief: as §1

## N[C@H](CN1CCN(c2nc3cc(F)ccc3n3cccc23)CC1)C(=O)O
[1]
  Ki: 0.0012 µM
[2]
  Ki: 0.48 µM
[3]
  Ki: > 10 µM
[4]
  Ki: > 10 µM
[5]
  Ki: > 10 µM
[6]
  Ki: > 10 µM
[7]
  Ki: > 10 µM
[8]
  Ki: > 10 µM
[9]
  Ki: > 10 µM

## NC(=O)CN1CCN(c2nc3cc(F)ccc3n3cccc23)CC1
[10]
  Activity: 35%
[1]
  Ki: 0.0073 µM
[11]
  pD2: inactive
[12]
  pD2: inactive
[13]
  pD2: inactive
[14]
  IC50: 11.2 µM
[15]
  ID50: Dose-dependent effect
[15]; read-out: ID50 (the source's name)
  ED50: 0.075 mg/kg

## N=C(N)NC(=N)Nc1ccccc1 [PHENYL BIGUANIDE]
[16]
  pD2: 4.31
[17]
  Intrinsic activity: 1
[18]
  Activity: 64%

## Cc1[nH]c2ccc(O)cc2c1CCN
[16]
  pD2: 5.51
[17]
  Intrinsic activity: 1
[19]
  pD2: 5.06
[20]
  Intrinsic activity: 1
